High-throughput results (PubChem BioAssay)
WT yeast gro inh = growth inhibition of WT yeast, mitochondrial fusion screen | 190,000 compounds, 2.1% hits | AID 1362 | inhibition, % at 10 µM | mitochondrial fusion phenotypic screen, WT strain; in the data active = inhibition above about 58%; tested in S. cerevisiae
ABCG2 inh = blocks JC-1 efflux by human ABCG2 transporter; IgMXP3 cells, flow cytometry; inhibition, % at 6.6 µM; AID 1325; 190,000 compounds, 0.1% hits; Q9UNQ0;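 active = inhibition above 80%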;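 note: 0% = DMSO and 100% = nicardipine control wells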
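Incubation: cells with compound and JC-1, 10 min at 25 °C, rotating, no wash / Test system: IgMXP3 (ABCG2) plus far-red-tagged CCRF-Adr (ABCB1) cells / Compound dosing: one concentration, 6.6 µM final / Also added: JC-1 fluorescent substrate / Evaluation: efflux inhibition in percent versus controls / Detection: flow cytometry, 530 nm JC-1 signal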
MEKK2 mut-MEK5 = signal of MEK5 binding to mutant human MEKK2 PB1 domain; bead flow cytometry, Alexa488-MEK5 binding to MEKK2 mutant; percent response, % at 10 µM; 290,000 compounds, 0.35% hits; in the data active = percent response above about 24%, passing the limit was not always enough
ABCB1 block = blocks JC-1 efflux by human ABCB1 transporter; 190,000 compounds, 0.067% hits; AID 1326; CCRF-Adr cells, flow cytometry; P08183; inhibition, % at 6.6 µM; in the data active = inhibition above about 40%;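 note: 0% = vehicle and 100% = reference inhibitor; higher value means more JC-1 retained so stronger ABCB1 efflux block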
Target sequence (P08183 whole entry, looked up): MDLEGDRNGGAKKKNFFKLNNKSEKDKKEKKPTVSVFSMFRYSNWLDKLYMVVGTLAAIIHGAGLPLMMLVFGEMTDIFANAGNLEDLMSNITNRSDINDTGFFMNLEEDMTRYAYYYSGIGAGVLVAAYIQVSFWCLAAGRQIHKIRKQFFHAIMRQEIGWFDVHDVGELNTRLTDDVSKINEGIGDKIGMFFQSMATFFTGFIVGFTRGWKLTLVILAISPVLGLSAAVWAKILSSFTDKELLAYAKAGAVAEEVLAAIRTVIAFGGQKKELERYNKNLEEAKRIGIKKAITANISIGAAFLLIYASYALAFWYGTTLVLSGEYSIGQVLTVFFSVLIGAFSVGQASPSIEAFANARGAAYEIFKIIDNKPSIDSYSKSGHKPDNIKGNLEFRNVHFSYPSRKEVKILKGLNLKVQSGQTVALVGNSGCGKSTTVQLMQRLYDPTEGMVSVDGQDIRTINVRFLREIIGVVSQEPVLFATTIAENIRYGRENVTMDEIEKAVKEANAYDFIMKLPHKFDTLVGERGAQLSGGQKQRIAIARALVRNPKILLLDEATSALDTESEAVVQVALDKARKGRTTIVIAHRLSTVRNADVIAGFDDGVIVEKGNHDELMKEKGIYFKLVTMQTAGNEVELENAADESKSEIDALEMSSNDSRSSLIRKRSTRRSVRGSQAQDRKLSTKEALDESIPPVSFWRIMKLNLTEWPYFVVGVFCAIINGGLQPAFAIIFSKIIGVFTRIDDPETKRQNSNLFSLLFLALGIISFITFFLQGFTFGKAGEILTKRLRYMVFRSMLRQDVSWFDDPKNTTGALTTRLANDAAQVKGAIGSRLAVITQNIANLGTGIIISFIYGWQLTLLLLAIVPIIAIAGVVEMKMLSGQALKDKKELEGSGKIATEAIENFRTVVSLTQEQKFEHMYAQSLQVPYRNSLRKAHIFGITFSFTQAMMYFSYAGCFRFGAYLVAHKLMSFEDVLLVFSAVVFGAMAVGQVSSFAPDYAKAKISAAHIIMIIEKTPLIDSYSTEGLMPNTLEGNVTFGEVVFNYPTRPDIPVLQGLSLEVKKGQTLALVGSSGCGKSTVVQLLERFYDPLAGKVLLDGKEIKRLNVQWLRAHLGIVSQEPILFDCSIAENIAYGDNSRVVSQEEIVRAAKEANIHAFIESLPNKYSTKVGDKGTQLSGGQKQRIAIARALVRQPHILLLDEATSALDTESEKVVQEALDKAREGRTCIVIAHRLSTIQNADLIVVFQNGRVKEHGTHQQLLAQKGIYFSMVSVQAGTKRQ
MEKK2wt PB1 HTS = raises or lowers MEK5 binding to wildtype human MEKK2 PB1 domain | 290,000 compounds, 1.1% hits | AID 1531 | Q9Y2U5 | bead flow cytometry, Alexa488-MEK5 binding to MEKK2 WT; actives lie on both sides | binding response (% of control), % at 10 µM; in the data active = binding response below about 67% or above about 130%
MEKK3 PB1 HTS = raises or lowers MEK5 binding to the human MEKK3 PB1 domain; Q99759; bead-based flow cytometry, Alexa488-MEK5 binding to MEKK3; actives lie on both sides; 0 = blocked by unlabeled MEK5, 100 = vehicle; binding response (% of control), % at 10 µM; 290,000 compounds, 1.4% hits; AID 1529;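 active = binding response more than 3 SD above or below the average of its plate-row segment, actives on both sides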;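 note: Alexa488 bead fluorescence after subtracting the streptavidin-only scavenger bead signal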
MEKK2wt confirm = raises or lowers MEK5 binding to wildtype human MEKK2, retest | shares compounds with MEKK3 PB1 HTS | bead flow cytometry, Alexa488-MEK5 binding to MEKK2 WT; actives lie on both sides | binding response (% of control), % at 10 µM | 5,900 compounds, 2.4% hits; in the data active = binding response below about 16% or above about 210%; inactive = in between
MEKK2mut confirm = signal of MEK5 binding to mutant human MEKK2, retest; shares compounds with MEKK3 PB1 HTS; bead flow cytometry, Alexa488-MEK5 binding to MEKK2 mutant; percent response, % at 10 µM; 5,900 compounds, 2% hits; in the data active = percent response mostly above about 71%, no sharp cut-off; inactive = mostly below about 38%;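 note: higher means compound restores mutant binding toward wildtype level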
MEKK3-MEK5 inh = confirmation of inhibitors of MEK5 binding to human MEKK3. 5,900 compounds, 1.8% hits. bead flow cytometry, Alexa488-MEK5 binding to MEKK3; stronger effect = lower value. shares compounds with MEKK3 PB1 HTS. binding response (% of control), % at 10 µM;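 active = binding response below 72% of control, or above a set upper limit, though filed actives all read lower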;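 note: 100% = DMSO only wells and 0% = binding blocked by excess unlabeled MEK5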
* marks the source's active call; other numbers are inactive results; · = no result shown; [ ] = remark or other dose. The list is not random: actives were taken first. Their share in the collection is about 3.5%.

SMILES	WT yeast gro inh	ABCG2 inh	MEKK2 mut-MEK5	ABCB1 block	MEKK2wt PB1 HTS	MEKK3 PB1 HTS	MEKK2wt confirm	MEKK2mut confirm	MEKK3-MEK5 inh
Brc1ccc2c(c1)C(OC1CN3CCC1CC3)c1ccccc1CS2 (stereo unspecified)	82*	4	13	2	156*	109	140	23	105
CCOC(=O)C(O)(c1ccc(NC(=O)Oc2ccccc2)cc1)C(F)(F)F (stereo unspecified)	-15	1	3	0	107	130*	107	10	103
CC(C)(C#CCCCCC#CC(C)(C)[N+](C)(C)C)[N+](C)(C)C	·	·	16	·	108	114	·	·	·
C/C(=N\NC(=O)c1ccccc1)c1c(O)n(Cc2ccccc2)c(=O)[nH]c1=O	·	·	4	·	101	101	·	·	·
CN(C)c1ccc(/C=C/c2cc[n+](C)c3ccccc23)cc1	78*	0	-31	18	·	70*[inhibitor]	95	-4	87
CN1C(=O)N(C)C(=O)C2(Cc3cc(NC(=O)c4ccc(F)cc4)ccc3N3CCCC32)C1=O (stereo unspecified)	·	·	0	·	93	96	·	·	·
CCOc1ccc(-c2cc(C)[n+](CCc3ccc(OC)c(OC)c3)c(-c3ccc(OCC)cc3)c2)cc1	·	·	37*	·	141*	113	51	-13	86
CCOc1cccc(CNCCc2c(C)[nH]c3ccc(OC(F)(F)F)cc23)c1O	·	·	19	·	150*	104	177	48	104
CCn1c(O)c(C=NCCN2CCOCC2)c(=O)n(CC)c1=S	·	·	0	·	97	93	·	·	·
O=C1NC(=S)NC(=O)C1C/C=C/c1ccccc1	-11	8	-34	0	-7.0*[inhibitor]	91	96	0	104
COc1cccc(N2C(=O)NC(=O)/C(=C/c3ccc4c(c3)Cc3ccccc3-4)C2=O)c1	2	-2	-5	0	90	100	·	·	·
CCCN1CCCC(C(=O)c2cc(C)c(OC)c(C)c2)C1 (stereo unspecified)	·	·	16	·	114	106	·	·	·
COc1cccc(C2CCN(CC(=O)Nc3cc(Cl)ccc3OC)CC2O)c1 (stereo unspecified)	·	·	8	·	110	109	·	·	·
CC/C(=N\NC(=O)Nc1ccccc1)c1c(O)n(Cc2ccccc2)c(=O)[nH]c1=O	·	·	27	·	118	132*	94	0	101
Cc1[nH]c2ccccc2c1C1=CCNCC1	-18	0	144*	0	76	113	107	2	103
Cc1ccccc1-n1c(O)c(C(c2ccncc2)c2c(O)n(-c3ccccc3C)c(=O)[nH]c2=O)c(=O)[nH]c1=O	·	·	0	·	101	101	·	·	·
Cc1cccc2c1=NC(=O)/C(=C/c1c(O)[nH]c(=O)[nH]c1=O)C=2	0	-5	-1	-1	101	147*	97	-7	96
COc1ccc2[nH]cc(C3=CCNCC3)c2c1	·	·	174*	·	182*	109	123	-18	98
Cc1cc(C(=O)C[N+]23CCN(CC2)CC3)c(C)n1-c1ccc(Br)cc1	-5	1	12	0	158*	146*	120	15	106
O=C1C2CCCN2C(c2ccc(Cl)c(Cl)c2)N1c1ccccn1 (stereo unspecified)	-1	8	5	2	112	110	·	·	·
COc1cc(C)c(CNCCc2c[nH]c3ccccc23)cc1C	·	·	26*	·	123	102	82	-3	69*
CC(=O)c1c(O)n(-c2cccc(Cl)c2)c(=O)[nH]c1=O (tested in a mixture with another compound)	·	·	27	·	108	128*	104	-4	103
Cn1c(O)c(/C=C2\C=Nc3ccccc32)c(=O)n(C)c1=O	·	·	6	·	105	106	·	·	·
N[C@@H](Cc1c[nH]c2ccccc12)c1nnc(SCc2ccccc2)o1	10	-5	0	-6	99	104	·	·	·
COc1ccc2c(c1)c(C(=O)CN1CCN(C)CC1)c(C)n2Cc1ccccc1	-13	2	23	1	141*	103	163	53	108
SMILES	WT yeast gro inh	ABCG2 inh	MEKK2 mut-MEK5	ABCB1 block	MEKK2wt PB1 HTS	MEKK3 PB1 HTS	MEKK2wt confirm	MEKK2mut confirm	MEKK3-MEK5 inh
O=C1NC(=S)N(Cc2ccco2)C(=O)/C1=C\c1cccs1	15	-3	-52	-1	90	89	·	·	·
Cc1cc(C=O)c(C)n1C1CC1	4	0	-4	0	100	104	·	·	·
CCN1C(=O)NC(=O)/C(=C/c2cc(C)n(-c3sc(C)c(C)c3C#N)c2C)C1=O	10	0	1	0	102	130*	99	10	101
Cc1ccccc1-n1c(C)nc2sccc2c1=O	-16	1	-18	0	3.0*[inhibitor]	2.0*[inhibitor]	106	6	106
COc1cccc(-n2c(CN3CCN(C)CC3)nc3ccc([N+](=O)[O-])cc3c2=O)c1	3	2	-1	0	102	98	·	·	·
O=c1c2ccccc2nc(/C=C/c2ccc3c(c2)OCO3)n1-c1cccc(O)c1	-15	-6	0	-3	98	101	·	·	·
CCn1c(O)c(/C=N/N2CCOCC2)c(=O)n(CC)c1=S	15	13	0	0	102	143*	102	-4	103
Cc1ccccc1N1CCN(C2CCCN(C(=O)Cc3c(C)noc3C)C2)CC1 (stereo unspecified)	·	·	-3	·	103	99	·	·	·
COc1cc(CNCCc2ccc3c(c2)OCO3)cc(OC)c1OC	0	0	-13	0	60	47*[inhibitor]	104	-1	103
COc1ccc(NC(=O)N2C[C@@H]3C[C@@H](C2)c2cccc(=O)n2C3)c(OC)c1	·	·	-2	·	97	98	·	·	·
Cc1ccc2[nH]c(C)c(CCNCc3ccco3)c2c1	·	·	13	·	127	103	·	·	·
COC(=O)C1=C(c2cc3ccccc3s2)C[C@@H]2CC[C@H]1N2C(=O)NCCNC(C)=O	·	·	-1	·	98	102	·	·	·
CCN1C(=O)/C(=C/c2ccc(N(CC)CC)cc2OC)C(=O)NC1=S	15	23	-4	9	86	89	·	·	·
NCCc1c[nH]c2ccccc12	-7	0	11	0	138*	92	113	9	103
